Data: ChEMBL document CHEMBL3351699, “Diarylthiazole: an antimycobacterial scaffold potentially targeting PrrB-PrrA two-component system” (J Med Chem, 2014)
≈ marks a conversion by molar mass, not a printed value. Calls of active or inactive are those of the source. The rule behind the calls is not given here.

Experiments:
[1] = test system: Mycobacterium tuberculosis; assay: Antimicrobial activity against Mycobacterium tuberculosis H37Rv ATCC 27294 assessed as reduction in bacterial count relative to untreated control; type: functional
In short: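 About 10⁶ Mtb cells/mL exposed to compound for 10 days; viable count read as Log₁₀ CFU/mL reduction versus untreated controls.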

[2] = test system: Mycobacterium tuberculosis; assay: Antimicrobial activity against Mycobacterium tuberculosis H37Rv ATCC 27294 infected in human THP1 cells assessed as reduction in bacterial count at 2 times MIC relative to untreated control; type: functional, THP-1
[3] = target: T1, Enoyl-[acyl-carrier-protein] reductase [NADH] (Mycobacterium tuberculosis, UniProt P9WGR1); assay: Inhibition of Mycobacterium tuberculosis InhA using NADH and dodecyl coA substrate by LC-MS/MS method
T1 sequence (P9WGR1 whole entry): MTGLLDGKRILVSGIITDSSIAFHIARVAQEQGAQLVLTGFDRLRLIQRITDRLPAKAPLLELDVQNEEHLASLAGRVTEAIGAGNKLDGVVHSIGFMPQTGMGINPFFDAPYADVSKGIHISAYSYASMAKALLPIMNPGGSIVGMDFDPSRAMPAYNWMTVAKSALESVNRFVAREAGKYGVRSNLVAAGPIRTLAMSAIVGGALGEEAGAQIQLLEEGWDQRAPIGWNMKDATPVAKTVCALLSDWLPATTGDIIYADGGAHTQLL

[4] = test system: Mycobacterium tuberculosis; assay: Induction of fatty acid metabolism related gene expression in Mycobacterium tuberculosis H37Rv ATCC 27294 at 7.5 ug/mL incubated for 4 hrs by DNA microarray analysis; type: functional, organism-based
In short: (§1)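 Total RNA was isolated from compound-treated Mtb cultures and hybridised on DNA microarrays, with RNA from an untreated Mtb culture as the control.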

[5] = test system: Mycobacterium tuberculosis; assay: Induction of anaerobic state electron transport chain maintenance related gene expression in Mycobacterium tuberculosis H37Rv ATCC 27294 at 7.5 ug/mL incubated for 4 hrs by DNA microarray analysis; type: functional, organism-based; in short: as §1
[6] = test system: Mycobacterium tuberculosis; assay: Induction of cytochrome ubiquinol oxidase gene expression in Mycobacterium tuberculosis H37Rv ATCC 27294 at 7.5 ug/mL incubated for 4 hrs by DNA microarray analysis; type: functional, organism-based; in short: as §1
[7] = test system: Mycobacterium tuberculosis; assay: Induction of fumarate reductase gene expression in Mycobacterium tuberculosis H37Rv ATCC 27294 at 7.5 ug/mL incubated for 4 hrs by DNA microarray analysis; type: functional, organism-based; in short: as §1
[8] = test system: Mycobacterium tuberculosis; assay: Induction of nitrate reductase gene expression in Mycobacterium tuberculosis H37Rv ATCC 27294 at 7.5 ug/mL incubated for 4 hrs by DNA microarray analysis; type: functional, organism-based; in short: as §1
[9] = test system: Mycobacterium tuberculosis; assay: Induction of oxido-reductases gene expression in Mycobacterium tuberculosis H37Rv ATCC 27294 at 7.5 ug/mL incubated for 4 hrs by DNA microarray analysis; type: functional, organism-based; in short: as §1
[10] = test system: Mycobacterium tuberculosis; assay: Reduction in RNA metabolism related gene expression in Mycobacterium tuberculosis H37Rv ATCC 27294 at 7.5 ug/mL incubated for 4 hrs by DNA microarray analysis; type: functional, organism-based; in short: as §1
[11] = test system: Mycobacterium tuberculosis; assay: Reduction in protein synthesis related gene expression in Mycobacterium tuberculosis H37Rv ATCC 27294 at 7.5 ug/mL incubated for 4 hrs by DNA microarray analysis; type: functional, organism-based; in short: as §1
[12] = test system: Mycobacterium tuberculosis; assay: Reduction in RNA polymerase subunits gene expression in Mycobacterium tuberculosis H37Rv ATCC 27294 at 7.5 ug/mL incubated for 4 hrs by DNA microarray analysis; type: functional, organism-based; in short: as §1
[13] = test system: Mycobacterium tuberculosis; assay: Reduction in sigma factors gene expression in Mycobacterium tuberculosis H37Rv ATCC 27294 at 7.5 ug/mL incubated for 4 hrs by DNA microarray analysis; type: functional, organism-based; in short: as §1
[14] = test system: Mycobacterium tuberculosis; assay: Reduction in ribosomal protein synthesis related gene expression in Mycobacterium tuberculosis H37Rv ATCC 27294 at 7.5 ug/mL incubated for 4 hrs by DNA microarray analysis; type: functional, organism-based; in short: as §1
[15] = test system: Mycobacterium tuberculosis; assay: Reduction in aminoacyl t-RNA synthetases gene expression in Mycobacterium tuberculosis H37Rv ATCC 27294 at 7.5 ug/mL incubated for 4 hrs by DNA microarray analysis; type: functional, organism-based; in short: as §1
[16] = test system: Mycobacterium tuberculosis; assay: Induction of prrA gene expression in Mycobacterium tuberculosis H37Rv ATCC 27294 at 7.5 ug/mL incubated for 4 hrs by DNA microarray analysis; type: functional
In short: (§2)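 Total RNA was isolated from treated Mtb cells and analysed by DNA microarray. RNA from an untreated Mtb culture served as the control, and expression was reported as mean fold change relative to that untreated control.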

[17] = test system: Mycobacterium tuberculosis; assay: Induction of prrB gene expression in Mycobacterium tuberculosis H37Rv ATCC 27294 at 7.5 ug/mL incubated for 4 hrs by DNA microarray analysis; type: functional; in short: as §2
[18] = test system: Mycobacterium tuberculosis; assay: Antimicrobial activity against Mycobacterium tuberculosis H37Rv ATCC 27294 assessed as growth inhibition after 5 days by microdilution method; type: functional; settings: H37Rv ATCC 27294, 120 h
[19] = Solubility of the compound; type: physicochemical
[20] = test system: Mycobacterium tuberculosis; assay: Bactericidal activity against Mycobacterium tuberculosis H37Rv ATCC 27294 after 5 days by microdilution method; type: functional; settings: H37Rv ATCC 27294, 120 h
[21] = test system: Mycobacterium tuberculosis; assay: Ratio of MBC for Mycobacterium tuberculosis H37Rv ATCC 27294 to MIC for Mycobacterium tuberculosis H37Rv ATCC 27294; type: functional

CCCc1cc(-c2nc(-c3ccncc3)cs2)ccn1
log10CFU/ml [1]: 3 | log10CFU/ml [2]: 1.5 | IC50 [3]: > 50 µM | Activity [4]: Active | Activity [5]: Active | Activity [6]: Active | Activity [7]: Active | Activity [8]: Active | Activity [9]: Active | Activity [10]: Active | Activity [11]: Active | Activity [12]: Active | Activity [13]: Active | Activity [14]: Active | Activity [15]: Active | fold change (FC) [16]: 0.7 | fold change (FC) [17]: 0.7 | MIC80 [18]: 0.4 µg/mL (≈ 1.42 µM) | solubility [19]: 91.5 µM (≈ 25.7 µg/mL) | MBC [20]: 0.8 µg/mL (≈ 2.84 µM) | Ratio [21]: 2
